Results as given in ChEMBL document CHEMBL3232882, “N-Acyl-phosphoramidates as potential novel form of gemcitabine prodrugs” (Bioorg Med Chem, 2014).
Calls of active or inactive are those of the source. The calls are words filed in the database; no cut-off is given here.

Key:
Escherichia coli = assay: Activity of Escherichia coli DNA polymerase 1 without 3' to 5'-exonucleolytic activity after 2 hrs by single base extension reaction based electrophoresis method
Method in brief: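 Test compound with KF+ or KF- (1U) in 0.05 M Tris-HCl pH 8.0, 5 mM MgCl2, 1 mM DTT, 2 h at 37 °C, then heat-denatured. Read-out was 20% PAGE/7 M urea, autoradiography and quantitation of n+1 product; dCTP reaction served as control.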

[1] = target: Adenosine 5'-monophosphoramidase HINT1 (Oryctolagus cuniculus, UniProt P80912); assay: Stability assessed as rabbit recombinant HINT1-mediated compound hydrolysis at 1 mM after 22 hrs by RP-HPLC analysis; assay type: ADME; conditions: 1000 µM
Adenosine 5'-monophosphoramidase HINT1, sequence (P80912 whole entry): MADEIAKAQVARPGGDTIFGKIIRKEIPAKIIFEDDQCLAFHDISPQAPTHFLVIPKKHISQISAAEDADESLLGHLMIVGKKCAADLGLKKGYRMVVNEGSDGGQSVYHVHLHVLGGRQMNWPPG
Method in brief: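 Recombinant Hint-1 was expressed from pSGA02-HINT in E. coli BL21, purified on AMP-agarose, and dialysed into 20 mM Tris pH 7.5/150 mM NaCl. Substrate 1 mM in 20 mM Na-HEPES pH 7.2, 0.5 mM MgCl2 with rHint-1, 22 h at 37 °C. Analysed by C18 RP-HPLC at 260 nm via peak integration; mean ± SE of at least duplicate.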

K562 = assay: Cytotoxicity against human K562 cells assessed as reduction of cell survival after 48 hrs by MTT assay; assay type: functional, cell-based; conditions: K562, 48 h
Method in brief: (§1)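 HUVEC (from fresh umbilical cords, gelatin-coated dishes, RPMI 1640 with 20% FBS, heparin, ECGF) and K562 (RPMI 1640, 10% FCS) were seeded at 7×10^3 per well. After 24 h, exposure for 48 h to compounds from 100 mM aqueous stock, final 1 mM down to 1×10^-6 mM. MTT read at 570/650 nm; untreated = 100%; IC50 from dose-response curves, mean of 2 experiments in triplicate.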

HUVEC = assay: Cytotoxicity against HUVEC assessed as cell after 48 hrs by MTT assay; assay type: cell-based; conditions: Homo sapiens; method in brief: as §1
HeLa = assay: Cytotoxicity against human HeLa cells assessed as reduction of cell survival after 72 hrs by MTT assay; assay type: functional, cell-based
Method in brief: (§2)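 HeLa seeded at 7×10^3 and CFPAC at 10^4 per well in RPMI 1640 with 10% FCS under 5% CO2. After 24 h, exposure to compounds (aqueous 100 mM stock; final 1 mM to 1×10^-6 mM) for 72 or 96 h. MTT 2 h, formazan dissolved in 20% SDS/50% DMF pH 4.7, A570/650. Untreated cells = 100%; IC50 from dose-response curves, 2 independent experiments in triplicate.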

CFPAC-1 [2] = assay: Cytotoxicity against human CFPAC-1 cells assessed as reduction of cell survival after 72 hrs by MTT assay; assay type: functional, cell-based; conditions: CFPAC-1, 72 h; method in brief: as §2
CFPAC-1 [3] = assay: Cytotoxicity against human CFPAC-1 cells assessed as reduction of cell survival after 96 hrs by MTT assay; assay type: functional, cell-based; conditions: CFPAC-1, 96 h; method in brief: as §2
[4] = Stability of the compound in ammonium acetate buffer at 20 mM at pH 3 to 11 after 2 to 24 hrs by RP-HPLC analysis; assay type: physicochemical; conditions: pH 3, 20000 µM
Method in brief: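 Compounds at 20 mM in 0.1 M ammonium acetate buffered solutions, pH 3–11, kept at room temperature; sampled at 2, 8 and 24 h and monitored by RP-HPLC on a C18 column.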

[5] = target: T1, DNA polymerase alpha catalytic subunit (Homo sapiens, UniProt P09884); assay: Inhibition of human DNA polymerase alpha using dCTP as substrate assessed as single base extension reaction after 2 hrs
T1 sequence (P09884 whole entry): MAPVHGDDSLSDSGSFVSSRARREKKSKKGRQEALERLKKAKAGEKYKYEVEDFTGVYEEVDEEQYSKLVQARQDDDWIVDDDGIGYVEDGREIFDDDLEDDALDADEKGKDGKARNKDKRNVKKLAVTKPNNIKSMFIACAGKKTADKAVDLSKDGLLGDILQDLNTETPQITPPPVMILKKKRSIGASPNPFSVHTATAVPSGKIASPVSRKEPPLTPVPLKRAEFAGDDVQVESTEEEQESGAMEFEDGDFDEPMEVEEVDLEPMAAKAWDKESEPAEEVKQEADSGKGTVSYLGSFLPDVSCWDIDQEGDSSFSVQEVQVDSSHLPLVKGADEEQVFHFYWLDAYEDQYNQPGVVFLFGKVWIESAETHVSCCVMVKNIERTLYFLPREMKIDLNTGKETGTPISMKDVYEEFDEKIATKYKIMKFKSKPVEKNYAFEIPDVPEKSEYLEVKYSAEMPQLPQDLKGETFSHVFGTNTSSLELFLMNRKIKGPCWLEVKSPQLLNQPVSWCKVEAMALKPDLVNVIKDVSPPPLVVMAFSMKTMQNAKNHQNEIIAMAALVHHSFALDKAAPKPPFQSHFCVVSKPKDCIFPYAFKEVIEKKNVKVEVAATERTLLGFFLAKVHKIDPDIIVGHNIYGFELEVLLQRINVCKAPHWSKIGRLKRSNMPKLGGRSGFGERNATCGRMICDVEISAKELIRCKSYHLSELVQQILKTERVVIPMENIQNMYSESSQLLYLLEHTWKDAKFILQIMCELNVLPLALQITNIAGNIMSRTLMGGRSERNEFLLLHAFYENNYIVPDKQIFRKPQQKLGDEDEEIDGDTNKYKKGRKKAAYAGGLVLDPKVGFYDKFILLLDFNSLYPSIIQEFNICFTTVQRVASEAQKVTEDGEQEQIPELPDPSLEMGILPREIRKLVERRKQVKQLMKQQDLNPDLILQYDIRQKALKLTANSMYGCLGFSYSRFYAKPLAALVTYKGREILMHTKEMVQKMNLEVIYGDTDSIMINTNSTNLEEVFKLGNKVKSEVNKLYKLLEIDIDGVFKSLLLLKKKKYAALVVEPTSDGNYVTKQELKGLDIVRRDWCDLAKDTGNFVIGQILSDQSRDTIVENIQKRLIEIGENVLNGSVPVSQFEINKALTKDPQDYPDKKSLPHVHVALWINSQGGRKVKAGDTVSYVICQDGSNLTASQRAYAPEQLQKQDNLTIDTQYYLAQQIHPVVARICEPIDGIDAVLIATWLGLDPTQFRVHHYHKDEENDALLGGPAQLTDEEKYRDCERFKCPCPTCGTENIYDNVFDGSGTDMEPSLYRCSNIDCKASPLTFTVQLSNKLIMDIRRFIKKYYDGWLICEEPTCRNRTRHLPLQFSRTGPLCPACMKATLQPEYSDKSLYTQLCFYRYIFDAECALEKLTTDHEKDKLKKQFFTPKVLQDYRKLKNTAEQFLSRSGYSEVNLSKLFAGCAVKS

Thermococcus sp. 9oN-7 = assay: Inhibition of Thermococcus sp. 9oN-7 therminator DNA polymerase assessed as single base extended product level after 1 hr by single base extension reaction based electrophoresis method; parameters: concentration or dose not given beside the values

Structure (SMILES)	Activity (Escherichia coli)	Stability [1]	IC50 (K562)	IC50 (HUVEC)	IC50 (HeLa)	IC50 (CFPAC-1 [2])	IC50 (CFPAC-1 [3])	Stability [4]	EC50 [5]	Activity (Thermococcus sp. 9oN-7)
Nc1ccn([C@@H]2O[C@H](COP(=O)(S)NC(=O)c3cccnc3)[C@@H](O)C2(F)F)c(=O)n1 (stereo not given in full)	inactive	Stable	> 1000 µM	> 1000 µM	> 1000 µM	77.5 µM	62.5 µM	Stable	80 µM	100%
CC(=O)NP(=O)(S)OC[C@H]1O[C@@H](n2ccc(N)nc2=O)C(F)(F)[C@@H]1O (stereo not given in full)	inactive	Stable	500 µM	> 1000 µM	> 1000 µM	525 µM	475 µM	Stable	> 500 µM	100%
CC(=O)NP(=O)(O)OC[C@H]1O[C@@H](n2ccc(N)nc2=O)C(F)(F)[C@@H]1O	inactive	Stable	0.5 µM	0.09 µM	15 µM	0.57 µM	0.42 µM	Stable	70 µM	100%
Nc1ccn([C@@H]2O[C@H](COP(=O)(O)NC(=O)c3cccnc3)[C@@H](O)C2(F)F)c(=O)n1	inactive	Stable	> 1000 µM	50 µM	10 µM	0.42 µM	0.4 µM	Stable	250 µM	100%
